{"source": "paper PMC5470083", "about": "(Molecular imaging, 2016)", "key": {"[1]": {"assay": "Plasma radiometabolite analysis", "assay_type": "in vivo, mouse", "conditions": "normal mice", "in_short": "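NMRI mice under isoflurane (2.5% in O2) received about 3.7 MBq of 18F-labelled tracer via a lateral tail vein. They were decapitated at 2, 10, 30 or 60 min PI (n = 3/time point). EDTA blood was kept on ice and spun at 2330 ×g for 10 min. Plasma (0.5 mL) was spiked with 10 µg authentic unlabelled compound and run on C18 HPLC. Fractions were γ-counted for % intact tracer, reported as mean ± SD.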"}, "tau (NFTs) [2]": {"biological_target": "T1, tau (NFTs) (Homo sapiens, UniProt P10636)", "assay_type": "binding"}, "Aβ": {"biological_target": "Aβ (Homo sapiens, UniProt P05067)", "sequence (P05067 672-711 limits assumed)": "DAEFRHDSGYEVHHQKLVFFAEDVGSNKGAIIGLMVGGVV", "assay": "In vitro autoradiography binding inhibition of [11C]PiB on human AD brain slices"}, "[3]": {"assay": "Perfused brain radiometabolite analysis", "assay_type": "in vivo, mouse", "conditions": "normal mice"}, "amyloid plaques": {"biological_target": "amyloid plaques (Homo sapiens, UniProt P05067)", "sequence (P05067 672-711 limits assumed)": "as above", "assay_type": "binding"}, "PHF tau": {"biological_target": "PHF tau (Homo sapiens, UniProt P10636)", "sequence (P10636 623-695 limits assumed)": "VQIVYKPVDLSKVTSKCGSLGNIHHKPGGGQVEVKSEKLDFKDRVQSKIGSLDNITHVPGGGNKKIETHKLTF", "assay_type": "binding"}, "NFTs": {"biological_target": "NFTs", "conditions": "autoradiography on human AD brain tissue sections; ref [8],[11]; cited from earlier work"}, "[4]": {"assay": "Biodistribution in normal NMRI mice", "assay_type": "in vivo, mouse", "conditions": "for %ID/g Blood / %ID/g Bone / %ID/g Brain / %ID/g Cerebellum / %ID/g Cerebrum / %ID/g Heart / %ID/g Kidneys / %ID/g Liver / %ID/g Lungs / %ID/g Muscle / %ID/g Pancreas / %ID/g Spleen: iv", "in_short": "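Healthy male NMRI mice (30-40 g) under 2.5% isoflurane in O2 received about 0.9 MBq of 18F-labelled tracer by tail vein. They were decapitated at 2, 10, 30 and 60 min PI (n = 4/time point). Blood and organs were weighed and γ-counted. Blood, bone and muscle were taken as 7%, 12% and 40% of body mass. Blood clearance was calculated as the 2 min to 60 min activity ratio.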"}, "tau (NFTs) [5]": {"biological_target": "T1, tau (NFTs)", "assay_type": "binding", "conditions": "1 µmol/L compound; tracer 7 nmol/L [18F]T808; human AD slices; n = 3"}, "[6]": {"conditions": "read-out: % Block ± SD of tracer binding"}}, "note": "Where two headings read alike, the source gives them in different places."}
{"molecule": "[18F]c1ccc(-c2ccc3c(c2)[nH]c2ccncc23)cn1", "note": "[T807, 7-[6-[^18F]fluoropyridin-3-yl]-5H-pyrido-[4,3-b]indole]", "values": [{"measurement": "Mean % ± SD of intact tracer, plasma", "setting": "[1]; 2 min after injection, n = 3", "value": "99 ± 1", "unit": "%"}, {"measurement": "Mean % ± SD of intact tracer, plasma", "setting": "[1]; 2 min after injection, n = 3, listed as [^18F]T807", "value": 99, "unit": "%"}, {"measurement": "Mean % ± SD of intact tracer, plasma", "setting": "[1]; 10 min after injection, n = 3", "value": "84 ± 5", "unit": "%"}, {"measurement": "Mean % ± SD of intact tracer, plasma", "setting": "[1]; 30 min after injection, n = 3", "value": "60 ± 14", "unit": "%"}, {"measurement": "Mean % ± SD of intact tracer, plasma", "setting": "[1]; 30 min after injection, n = 3, listed as [^18F]T807", "value": 60, "unit": "%"}, {"measurement": "Mean % ± SD of intact tracer, plasma", "setting": "[1]; 60 min after injection, n = 3", "value": "45 ± 4", "unit": "%"}, {"measurement": "% Block ± SD of tracer binding", "setting": "tau (NFTs) [2]; 1 µmol/L compound, tracer 28 nmol/L [18F]T807, human AD slices, n = 3", "value": "88 ± 0.0", "unit": "%"}, {"measurement": "inhibition at 1 µM", "setting": "tau (NFTs) [2]; [6]", "value": 88, "unit": "%"}, {"measurement": "% Block ± SD of tracer binding", "setting": "Aβ; 1 µmol/L compound, tracer 13 nmol/L [11C]PiB, human AD slices, n = 3", "value": "11 ± 0.1", "unit": "%"}, {"measurement": "inhibition at 1 µM", "setting": "Aβ; [6]", "value": 11, "unit": "%"}, {"measurement": "inhibition at 1 µM", "setting": "Aβ; read-out: Inhibition of [11C]PiB binding, summary statements", "value": "< 17", "unit": "%"}, {"measurement": "Mean % ± SD of intact tracer, perfused brain", "setting": "[3]; 10 min after injection, n = 3", "value": "100 ± 0", "unit": "%"}, {"measurement": "Mean % ± SD of intact tracer, perfused brain", "setting": "[3]; 10 min after injection, n = 3, listed as [^18F]T807", "value": "~100", "unit": "%"}, {"measurement": "Mean % ± SD of intact tracer, perfused brain", "setting": "[3]; 60 min after injection, n = 3", "value": "99 ± 1", "unit": "%"}, {"measurement": "Mean % ± SD of intact tracer, perfused brain", "setting": "[3]; 60 min after injection, n = 3, listed as [^18F]T807", "value": "~100", "unit": "%"}, {"measurement": "Ki", "setting": "amyloid plaques", "value": 247, "unit": "nM"}, {"measurement": "Ki", "setting": "PHF tau", "value": 1.1, "unit": "nM"}, {"measurement": "Kd", "setting": "NFTs", "value": 15, "unit": "nM"}, {"measurement": "fold higher binding affinity for NFTs over Aβ", "setting": "NFTs", "value": 25, "unit": "fold"}, {"measurement": "%ID/g Blood", "setting": "[4]; blood, 2 min PI", "value": "1.5 ± 0.2", "unit": "%ID/g"}, {"measurement": "2/60 min activity ratio Blood (clearance from blood)", "setting": "[4]; blood, 2 min to 60 min activity ratio", "value": 2.5}, {"measurement": "%ID/g Blood", "setting": "[4]; blood, 10 min PI", "value": "0.7 ± 0.0", "unit": "%ID/g"}, {"measurement": "%ID/g Blood", "setting": "[4]; blood, 30 min PI", "value": "0.7 ± 0.1", "unit": "%ID/g"}, {"measurement": "%ID/g Blood", "setting": "[4]; blood, 60 min PI", "value": "0.6 ± 0.1", "unit": "%ID/g"}, {"measurement": "%ID/g Bone", "setting": "[4]; 2 min PI", "value": "0.1 ± 0.1", "unit": "%ID/g"}, {"measurement": "%ID/g Bone", "setting": "[4]; 10 min PI", "value": "1.4 ± 0.2", "unit": "%ID/g"}, {"measurement": "%ID/g Bone", "setting": "[4]; 60 min PI", "value": "0.1 ± 0.0", "unit": "%ID/g"}, {"measurement": "%ID/g Brain", "setting": "[4]; brain, 2 min PI", "value": "7.5 ± 1.1", "unit": "%ID/g"}, {"measurement": "2/60 min activity ratio Brain", "setting": "[4]; brain, 2 min to 60 min activity ratio", "value": 18.3}, {"measurement": "%ID/g Brain", "setting": "[4]; brain, 10 min PI", "value": "2.6 ± 0.5", "unit": "%ID/g"}, {"measurement": "%ID/g Brain", "setting": "[4]; brain, 30 min PI", "value": "0.8 ± 0.4", "unit": "%ID/g"}, {"measurement": "%ID/g Brain", "setting": "[4]; brain, 60 min PI", "value": "0.4 ± 0.2", "unit": "%ID/g"}, {"measurement": "%ID/g Cerebellum", "setting": "[4]; 2 min PI", "value": "8.5 ± 1.4", "unit": "%ID/g"}, {"measurement": "%ID/g Cerebellum", "setting": "[4]; 10 min PI", "value": "2.4 ± 0.5", "unit": "%ID/g"}, {"measurement": "%ID/g Cerebellum", "setting": "[4]; 30 min PI", "value": "0.8 ± 0.4", "unit": "%ID/g"}, {"measurement": "%ID/g Cerebellum", "setting": "[4]; 60 min PI", "value": "0.4 ± 0.2", "unit": "%ID/g"}, {"measurement": "%ID/g Cerebrum", "setting": "[4]; 2 min PI", "value": "7.2 ± 1.0", "unit": "%ID/g"}, {"measurement": "%ID/g Cerebrum", "setting": "[4]; 10 min PI", "value": "2.6 ± 0.5", "unit": "%ID/g"}, {"measurement": "%ID/g Cerebrum", "setting": "[4]; 30 min PI", "value": "0.8 ± 0.4", "unit": "%ID/g"}, {"measurement": "%ID/g Cerebrum", "setting": "[4]; 60 min PI", "value": "0.4 ± 0.2", "unit": "%ID/g"}, {"measurement": "%ID/g Heart", "setting": "[4]; 2 min PI", "value": "6.8 ± 0.9", "unit": "%ID/g"}, {"measurement": "%ID/g Heart", "setting": "[4]; 10 min PI", "value": "2.1 ± 0.3", "unit": "%ID/g"}, {"measurement": "%ID/g Heart", "setting": "[4]; 30 min PI", "value": "1.3 ± 0.3", "unit": "%ID/g"}, {"measurement": "%ID/g Heart", "setting": "[4]; 60 min PI", "value": "1.0 ± 0.1", "unit": "%ID/g"}, {"measurement": "%ID/g Kidneys", "setting": "[4]; 2 min PI", "value": "35.9 ± 6.2", "unit": "%ID/g"}, {"measurement": "%ID/g Kidneys", "setting": "[4]; 10 min PI", "value": "25.6 ± 3.0", "unit": "%ID/g"}, {"measurement": "%ID/g Kidneys", "setting": "[4]; 30 min PI", "value": "15.8 ± 5.0", "unit": "%ID/g"}, {"measurement": "%ID/g Kidneys", "setting": "[4]; 60 min PI", "value": "13.0 ± 2.6", "unit": "%ID/g"}, {"measurement": "%ID/g Liver", "setting": "[4]; 2 min PI", "value": "12.6 ± 2.4", "unit": "%ID/g"}, {"measurement": "%ID/g Liver", "setting": "[4]; 10 min PI", "value": "14.6 ± 1.0", "unit": "%ID/g"}, {"measurement": "%ID/g Liver", "setting": "[4]; 30 min PI", "value": "20.7 ± 1.8", "unit": "%ID/g"}, {"measurement": "%ID/g Liver", "setting": "[4]; 60 min PI", "value": "18.1 ± 2.2", "unit": "%ID/g"}, {"measurement": "%ID/g Lungs", "setting": "[4]; 2 min PI", "value": "25.1 ± 11.9", "unit": "%ID/g"}, {"measurement": "%ID/g Lungs", "setting": "[4]; 10 min PI", "value": "4.2 ± 1.8", "unit": "%ID/g"}, {"measurement": "%ID/g Lungs", "setting": "[4]; 30 min PI", "value": "3.9 ± 1.2", "unit": "%ID/g"}, {"measurement": "%ID/g Lungs", "setting": "[4]; 60 min PI", "value": "2.1 ± 0.7", "unit": "%ID/g"}, {"measurement": "%ID/g Muscle", "setting": "[4]; 2 min PI", "value": "3.0 ± 1.8", "unit": "%ID/g"}, {"measurement": "%ID/g Muscle", "setting": "[4]; 10 min PI", "value": "1.4 ± 0.3", "unit": "%ID/g"}, {"measurement": "%ID/g Muscle", "setting": "[4]; 30 min PI", "value": "0.6 ± 0.1", "unit": "%ID/g"}, {"measurement": "%ID/g Muscle", "setting": "[4]; 60 min PI", "value": "0.5 ± 0.1", "unit": "%ID/g"}, {"measurement": "%ID/g Pancreas", "setting": "[4]; 2 min PI", "value": "4.1 ± 2.2", "unit": "%ID/g"}, {"measurement": "%ID/g Pancreas", "setting": "[4]; 10 min PI", "value": "4.7 ± 0.7", "unit": "%ID/g"}, {"measurement": "%ID/g Pancreas", "setting": "[4]; 30 min PI", "value": "2.1 ± 0.8", "unit": "%ID/g"}, {"measurement": "%ID/g Pancreas", "setting": "[4]; 60 min PI", "value": "1.5 ± 0.6", "unit": "%ID/g"}, {"measurement": "%ID/g Spleen", "setting": "[4]; 2 min PI", "value": "15.7 ± 5.1", "unit": "%ID/g"}, {"measurement": "%ID/g Spleen", "setting": "[4]; 10 min PI", "value": "13.8 ± 12.5", "unit": "%ID/g"}, {"measurement": "%ID/g Spleen", "setting": "[4]; 30 min PI", "value": "3.8 ± 1.3", "unit": "%ID/g"}, {"measurement": "%ID/g Spleen", "setting": "[4]; 60 min PI", "value": "3.1 ± 1.7", "unit": "%ID/g"}, {"measurement": "% Block ± SD of tracer binding", "setting": "tau (NFTs) [5]", "value": "94 ± 0.0", "unit": "%"}]}
